From ChEMBL document CHEMBL4251655 (Eur J Med Chem, 2018)

Tests used:
[1] = Lipophilicity, log D at pH 7.4 by shake flask method; conditions: buffer
[2] = Permeability of the compound in RRCK cells; type: ADME, cell-based, Canis lupus familiaris, MDCKII-LE; conditions: dog, MDCK; read-out: permeability
[3] = target: RAC-alpha serine/threonine-protein kinase (Homo sapiens) (UniProt P31749); assay: Inhibition of recombinant full length human His-tagged AKT1 expressed in baculovirus expression system at 1 uM relative to control
How it was run: (§1)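 Forty-kinase selectivity panel; each compound tested at a single 1 µM concentration in the presence of 1 mM ATP; result given as percent inhibition.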

[4] = target: Tyrosine-protein kinase BTK (Homo sapiens) (UniProt Q06187); assay: Inhibition of recombinant full length human His-tagged BTK expressed in baculovirus expression system at 1 uM relative to control; how it was run: as §1
[5] = target: Casein kinase II subunit alpha' (Homo sapiens) (UniProt P19784); assay: Inhibition of recombinant full length human GST-tagged CSNK2A2 expressed in baculovirus expression system at 1 uM relative to control; how it was run: as §1
[6] = target: Epidermal growth factor receptor (Homo sapiens) (UniProt P00533); assay: Inhibition of recombinant human GST-tagged EGFR cytoplasmic domain expressed in baculovirus expression system at 1 uM relative to control; how it was run: as §1
[7] = target: Vascular endothelial growth factor receptor 2 (Homo sapiens) (UniProt P35968); assay: Inhibition of recombinant human His-tagged KDR cytoplasmic domain expressed in baculovirus expression system at 1 uM relative to control; how it was run: as §1
[8] = target: Mitogen-activated protein kinase 14 (Homo sapiens) (UniProt Q16539); assay: Inhibition of recombinant full length human GST-tagged MAPK14 expressed in Escherichia coli at 1 uM relative to control; how it was run: as §1
[9] = target: MAP kinase-activated protein kinase 2 (Homo sapiens) (UniProt P49137); assay: Inhibition of recombinant full length human His-tagged MAPKAPK2 expressed in Escherichia coli at 1 uM relative to control; how it was run: as §1
[10] = target: Serine/threonine-protein kinase MARK1 (Homo sapiens) (UniProt Q9P0L2); assay: Inhibition of recombinant human full length GST-tagged MARK1 expressed in baculovirus expression system at 1 uM relative to control; how it was run: as §1
[11] = target: Protein kinase C beta type (Homo sapiens) (UniProt P05771); assay: Inhibition of recombinant human full length GST-tagged PRKCB2 expressed in insect cells at 1 uM relative to control; how it was run: as §1
[12] = target: Rho-associated protein kinase 1 (Homo sapiens) (UniProt Q13464); assay: Inhibition of recombinant human GST-tagged ROCK1 (1 to 535 residues) expressed in baculovirus expression system at 1 uM relative to control; how it was run: as §1
[13] = target: T1, Serine/threonine-protein kinase TAO2 (Homo sapiens) (UniProt Q9UL54); assay: Inhibition of recombinant human GST-tagged TAOK2 expressed in baculovirus expression system at 1 uM relative to control; how it was run: as §1
T1 sequence (whole entry): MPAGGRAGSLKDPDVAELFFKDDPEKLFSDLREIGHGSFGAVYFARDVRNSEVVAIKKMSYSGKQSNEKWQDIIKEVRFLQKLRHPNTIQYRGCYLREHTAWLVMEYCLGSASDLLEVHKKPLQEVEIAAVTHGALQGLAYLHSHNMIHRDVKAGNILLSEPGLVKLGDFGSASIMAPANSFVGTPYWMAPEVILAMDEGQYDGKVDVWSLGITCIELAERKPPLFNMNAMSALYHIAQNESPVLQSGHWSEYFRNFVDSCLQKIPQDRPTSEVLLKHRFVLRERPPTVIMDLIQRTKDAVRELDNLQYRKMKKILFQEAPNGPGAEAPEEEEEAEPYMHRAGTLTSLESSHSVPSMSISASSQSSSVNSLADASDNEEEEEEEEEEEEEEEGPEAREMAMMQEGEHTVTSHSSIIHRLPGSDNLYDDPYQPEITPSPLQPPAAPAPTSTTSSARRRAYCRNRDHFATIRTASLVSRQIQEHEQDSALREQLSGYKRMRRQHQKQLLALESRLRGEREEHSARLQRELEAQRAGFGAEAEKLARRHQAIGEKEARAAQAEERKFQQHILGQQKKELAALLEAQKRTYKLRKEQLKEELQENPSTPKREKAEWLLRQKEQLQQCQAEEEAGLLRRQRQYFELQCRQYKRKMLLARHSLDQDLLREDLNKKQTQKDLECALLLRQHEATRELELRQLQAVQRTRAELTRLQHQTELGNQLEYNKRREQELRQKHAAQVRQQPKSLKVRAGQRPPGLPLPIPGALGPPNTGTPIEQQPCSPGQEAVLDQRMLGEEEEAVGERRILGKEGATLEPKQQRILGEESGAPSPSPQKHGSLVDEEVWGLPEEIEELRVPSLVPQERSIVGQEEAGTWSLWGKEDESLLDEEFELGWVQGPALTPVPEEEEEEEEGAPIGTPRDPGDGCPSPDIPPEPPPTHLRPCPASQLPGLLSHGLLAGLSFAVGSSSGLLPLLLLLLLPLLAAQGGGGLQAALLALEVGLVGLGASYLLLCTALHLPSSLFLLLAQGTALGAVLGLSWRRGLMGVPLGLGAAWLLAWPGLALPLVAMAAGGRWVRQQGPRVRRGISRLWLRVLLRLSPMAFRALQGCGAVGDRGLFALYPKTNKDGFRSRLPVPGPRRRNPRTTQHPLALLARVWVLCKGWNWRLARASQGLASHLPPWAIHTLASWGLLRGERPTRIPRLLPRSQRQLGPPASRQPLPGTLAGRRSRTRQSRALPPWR

[14] = target: T2, 3-phosphoinositide-dependent protein kinase 1 (Homo sapiens) (UniProt O15530); assay: Inhibition of recombinant human full length His-tagged PDPK1 expressed in baculovirus expression system at 1 uM relative to control; how it was run: as §1
T2 sequence (whole entry): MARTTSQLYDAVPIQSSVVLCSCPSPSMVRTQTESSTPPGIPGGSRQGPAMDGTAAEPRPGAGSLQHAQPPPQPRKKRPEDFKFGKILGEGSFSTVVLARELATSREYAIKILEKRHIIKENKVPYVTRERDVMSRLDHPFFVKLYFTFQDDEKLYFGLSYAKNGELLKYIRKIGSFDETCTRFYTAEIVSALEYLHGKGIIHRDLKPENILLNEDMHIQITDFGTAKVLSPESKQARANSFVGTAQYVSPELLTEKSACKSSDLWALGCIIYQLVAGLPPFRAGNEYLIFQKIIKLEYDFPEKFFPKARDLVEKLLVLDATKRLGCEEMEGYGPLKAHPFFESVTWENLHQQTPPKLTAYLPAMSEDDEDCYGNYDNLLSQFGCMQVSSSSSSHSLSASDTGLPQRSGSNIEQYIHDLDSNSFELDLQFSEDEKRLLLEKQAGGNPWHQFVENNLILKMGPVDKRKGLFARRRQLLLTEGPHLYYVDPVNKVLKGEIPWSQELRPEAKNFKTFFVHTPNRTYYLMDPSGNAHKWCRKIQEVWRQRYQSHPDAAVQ

Chain of Epidermal growth factor receptor (Homo sapiens) (P00533 whole entry, the tested form may be a part): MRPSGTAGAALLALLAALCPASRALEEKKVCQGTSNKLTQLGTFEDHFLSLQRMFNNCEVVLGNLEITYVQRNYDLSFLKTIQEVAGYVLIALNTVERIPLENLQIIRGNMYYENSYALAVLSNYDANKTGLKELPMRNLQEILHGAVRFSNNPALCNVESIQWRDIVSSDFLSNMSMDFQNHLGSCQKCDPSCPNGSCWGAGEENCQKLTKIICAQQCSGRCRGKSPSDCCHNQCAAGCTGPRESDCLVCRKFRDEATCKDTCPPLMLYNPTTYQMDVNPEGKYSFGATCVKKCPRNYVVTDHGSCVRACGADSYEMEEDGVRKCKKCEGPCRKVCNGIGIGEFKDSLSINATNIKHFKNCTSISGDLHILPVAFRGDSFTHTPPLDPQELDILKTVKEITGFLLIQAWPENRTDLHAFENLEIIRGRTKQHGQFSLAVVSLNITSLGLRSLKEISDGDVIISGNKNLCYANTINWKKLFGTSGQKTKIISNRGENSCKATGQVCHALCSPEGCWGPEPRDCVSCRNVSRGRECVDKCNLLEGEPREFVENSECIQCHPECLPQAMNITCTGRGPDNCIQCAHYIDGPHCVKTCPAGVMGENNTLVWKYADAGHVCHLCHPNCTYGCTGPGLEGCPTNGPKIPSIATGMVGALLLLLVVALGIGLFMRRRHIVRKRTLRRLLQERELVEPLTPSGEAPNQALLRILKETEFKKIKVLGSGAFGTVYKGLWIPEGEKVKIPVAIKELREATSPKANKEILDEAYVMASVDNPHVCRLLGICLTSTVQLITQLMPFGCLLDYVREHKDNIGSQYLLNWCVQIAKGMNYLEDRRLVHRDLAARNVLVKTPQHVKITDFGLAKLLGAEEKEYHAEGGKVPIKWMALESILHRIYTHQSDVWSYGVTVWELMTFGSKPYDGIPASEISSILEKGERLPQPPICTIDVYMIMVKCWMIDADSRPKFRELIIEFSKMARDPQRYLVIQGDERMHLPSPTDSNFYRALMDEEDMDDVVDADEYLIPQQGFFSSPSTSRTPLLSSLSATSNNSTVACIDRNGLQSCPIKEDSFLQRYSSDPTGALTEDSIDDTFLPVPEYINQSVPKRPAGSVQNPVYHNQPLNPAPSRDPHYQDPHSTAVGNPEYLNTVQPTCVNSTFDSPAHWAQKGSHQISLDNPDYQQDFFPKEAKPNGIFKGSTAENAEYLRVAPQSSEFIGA
Chain of Tyrosine-protein kinase BTK (Homo sapiens) (Q06187 whole entry): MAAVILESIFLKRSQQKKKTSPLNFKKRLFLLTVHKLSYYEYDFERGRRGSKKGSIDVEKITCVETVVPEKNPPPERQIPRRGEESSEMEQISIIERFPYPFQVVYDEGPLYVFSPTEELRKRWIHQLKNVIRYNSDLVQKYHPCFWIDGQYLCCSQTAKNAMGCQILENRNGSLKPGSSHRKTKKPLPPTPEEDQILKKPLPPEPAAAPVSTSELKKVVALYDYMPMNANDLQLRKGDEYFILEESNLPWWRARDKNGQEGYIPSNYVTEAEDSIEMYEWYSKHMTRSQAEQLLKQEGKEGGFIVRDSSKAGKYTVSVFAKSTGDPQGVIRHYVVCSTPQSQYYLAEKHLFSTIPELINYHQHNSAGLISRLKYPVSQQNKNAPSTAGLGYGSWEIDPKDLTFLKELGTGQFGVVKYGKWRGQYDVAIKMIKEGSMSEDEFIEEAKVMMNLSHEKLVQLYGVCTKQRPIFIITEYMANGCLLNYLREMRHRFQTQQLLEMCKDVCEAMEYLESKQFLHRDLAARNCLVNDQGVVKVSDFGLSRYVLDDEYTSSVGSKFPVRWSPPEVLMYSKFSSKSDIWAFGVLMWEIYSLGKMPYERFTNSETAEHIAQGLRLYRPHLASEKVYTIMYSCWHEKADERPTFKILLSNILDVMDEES
Chain of RAC-alpha serine/threonine-protein kinase (Homo sapiens) (P31749 whole entry): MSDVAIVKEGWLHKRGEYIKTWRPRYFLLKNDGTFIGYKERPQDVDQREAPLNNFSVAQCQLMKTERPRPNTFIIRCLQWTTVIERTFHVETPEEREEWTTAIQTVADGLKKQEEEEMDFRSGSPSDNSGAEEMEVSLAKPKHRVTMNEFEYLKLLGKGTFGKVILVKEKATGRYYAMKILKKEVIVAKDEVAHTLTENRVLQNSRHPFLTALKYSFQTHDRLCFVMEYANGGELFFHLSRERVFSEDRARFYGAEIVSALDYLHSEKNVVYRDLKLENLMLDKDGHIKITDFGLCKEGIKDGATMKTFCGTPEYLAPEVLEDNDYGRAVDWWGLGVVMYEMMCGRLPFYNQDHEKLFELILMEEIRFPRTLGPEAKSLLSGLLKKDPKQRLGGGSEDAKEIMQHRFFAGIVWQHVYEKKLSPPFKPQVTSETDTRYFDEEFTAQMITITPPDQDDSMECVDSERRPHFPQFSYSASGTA
Chain of Mitogen-activated protein kinase 14 (Homo sapiens) (Q16539 whole entry): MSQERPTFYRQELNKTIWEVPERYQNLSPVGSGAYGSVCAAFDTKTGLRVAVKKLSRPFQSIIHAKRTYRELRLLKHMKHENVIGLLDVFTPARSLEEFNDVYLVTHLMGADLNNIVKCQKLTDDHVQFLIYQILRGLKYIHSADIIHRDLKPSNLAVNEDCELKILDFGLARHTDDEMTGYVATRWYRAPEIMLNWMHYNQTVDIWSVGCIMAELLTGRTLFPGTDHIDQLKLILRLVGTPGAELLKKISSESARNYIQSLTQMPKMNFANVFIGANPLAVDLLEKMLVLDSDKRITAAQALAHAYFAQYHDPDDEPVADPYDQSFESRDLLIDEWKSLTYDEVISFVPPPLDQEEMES
Chain of MAP kinase-activated protein kinase 2 (Homo sapiens) (P49137 whole entry, looked up): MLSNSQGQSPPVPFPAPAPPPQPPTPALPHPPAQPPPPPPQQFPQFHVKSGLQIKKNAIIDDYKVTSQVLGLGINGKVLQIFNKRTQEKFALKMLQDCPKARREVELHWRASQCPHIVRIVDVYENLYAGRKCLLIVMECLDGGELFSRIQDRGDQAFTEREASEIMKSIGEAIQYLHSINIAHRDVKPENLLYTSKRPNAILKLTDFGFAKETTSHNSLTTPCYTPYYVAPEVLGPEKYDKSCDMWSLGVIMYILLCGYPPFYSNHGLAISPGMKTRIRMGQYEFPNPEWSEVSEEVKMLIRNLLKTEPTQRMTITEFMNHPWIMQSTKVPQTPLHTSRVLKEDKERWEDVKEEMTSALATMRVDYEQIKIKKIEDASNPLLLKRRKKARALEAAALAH
Chain of Rho-associated protein kinase 1 (Homo sapiens) (Q13464 2-1354 limits assumed): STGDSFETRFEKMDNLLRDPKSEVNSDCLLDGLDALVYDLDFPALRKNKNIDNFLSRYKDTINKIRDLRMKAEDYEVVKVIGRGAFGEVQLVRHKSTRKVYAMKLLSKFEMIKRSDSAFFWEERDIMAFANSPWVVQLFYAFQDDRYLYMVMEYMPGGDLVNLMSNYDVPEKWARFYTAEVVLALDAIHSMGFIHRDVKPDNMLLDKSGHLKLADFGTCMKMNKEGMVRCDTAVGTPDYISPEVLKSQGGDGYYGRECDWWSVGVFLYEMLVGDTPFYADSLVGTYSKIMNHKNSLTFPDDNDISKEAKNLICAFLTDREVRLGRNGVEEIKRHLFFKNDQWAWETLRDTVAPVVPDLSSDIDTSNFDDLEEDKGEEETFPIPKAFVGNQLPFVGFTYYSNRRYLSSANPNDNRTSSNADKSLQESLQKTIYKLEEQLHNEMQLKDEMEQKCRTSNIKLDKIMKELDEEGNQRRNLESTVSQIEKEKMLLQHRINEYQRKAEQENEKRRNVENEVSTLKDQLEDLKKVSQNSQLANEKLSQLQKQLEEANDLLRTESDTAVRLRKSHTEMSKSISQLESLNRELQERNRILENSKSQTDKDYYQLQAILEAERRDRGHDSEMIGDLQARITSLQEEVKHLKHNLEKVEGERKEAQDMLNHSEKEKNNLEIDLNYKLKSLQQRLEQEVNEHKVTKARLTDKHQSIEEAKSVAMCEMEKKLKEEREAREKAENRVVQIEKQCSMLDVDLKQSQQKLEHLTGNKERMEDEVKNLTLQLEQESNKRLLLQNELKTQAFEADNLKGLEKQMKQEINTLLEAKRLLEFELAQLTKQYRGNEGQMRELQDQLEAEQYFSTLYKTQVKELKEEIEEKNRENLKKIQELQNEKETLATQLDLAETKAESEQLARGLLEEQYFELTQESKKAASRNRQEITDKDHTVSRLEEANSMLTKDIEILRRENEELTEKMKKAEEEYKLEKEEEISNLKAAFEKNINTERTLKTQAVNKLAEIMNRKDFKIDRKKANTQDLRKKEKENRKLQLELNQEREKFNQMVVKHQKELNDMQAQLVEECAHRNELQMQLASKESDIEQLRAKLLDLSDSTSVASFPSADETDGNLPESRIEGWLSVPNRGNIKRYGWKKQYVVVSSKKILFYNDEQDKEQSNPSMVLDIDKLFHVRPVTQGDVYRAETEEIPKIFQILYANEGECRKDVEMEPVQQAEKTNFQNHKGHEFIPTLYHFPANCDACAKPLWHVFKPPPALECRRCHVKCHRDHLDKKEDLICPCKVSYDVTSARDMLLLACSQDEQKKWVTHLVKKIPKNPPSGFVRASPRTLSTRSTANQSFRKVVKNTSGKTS
Chain of Casein kinase II subunit alpha' (Homo sapiens) (P19784 whole entry, looked up, the tested form may be a part): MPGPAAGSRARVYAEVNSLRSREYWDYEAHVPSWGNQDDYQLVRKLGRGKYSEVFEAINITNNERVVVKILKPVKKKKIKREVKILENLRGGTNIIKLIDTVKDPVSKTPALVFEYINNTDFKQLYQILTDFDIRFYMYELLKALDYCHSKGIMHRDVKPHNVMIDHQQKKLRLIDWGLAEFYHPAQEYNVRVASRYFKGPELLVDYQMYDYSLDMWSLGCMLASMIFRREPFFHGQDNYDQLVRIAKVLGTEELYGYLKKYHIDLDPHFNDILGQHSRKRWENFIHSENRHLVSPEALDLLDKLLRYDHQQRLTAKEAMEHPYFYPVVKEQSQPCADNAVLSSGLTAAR

Row | Compound | logD [1] | Papp [2] [×10⁻⁶ cm/s] | inhibition [3] [%] | inhibition [4] [%] | inhibition [5] [%] | inhibition [6] [%] | inhibition [7] [%] | inhibition [8] [%] | inhibition [9] [%] | inhibition [10] [%] | inhibition [11] [%] | inhibition [12] [%] | inhibition [13] [%] | inhibition [14] [%]
1 | COc1ccc(S(N)(=O)=O)cc1C(=O)Nc1cccc(-c2nncn2C(C)C)n1 | 1.2 to 1.3 | 2 to 2.04 | 8 | -3 | -1 | -4 | -1 | 19 | 13 | 0 | 12 | 7 | -1 | -6
2 | COc1ccc(C(N)=O)cc1C(=O)Nc1cccc(-c2nncn2C(C)C)n1 | 1.5 | 3.5 | -10 | -5 | 0 | 2 | 59 | 4 | 10 | 0 | 9 | 11 | 11 | 7
3 | COc1cc(C)c(S(C)(=O)=O)cc1C(=O)Nc1cccc(-c2nncn2C(C)C)n1 | 1.7 | 7.2 | 1 | 5 | 3 | 0 | 7 | 1 | -1 | -1 | 12 | 11 | 2 | 11

Now from value to compound:

Row | logD [1] | Papp [2] [×10⁻⁶ cm/s] | inhibition [3] [%] | inhibition [4] [%] | inhibition [5] [%] | inhibition [6] [%] | inhibition [7] [%] | inhibition [8] [%] | inhibition [9] [%] | inhibition [10] [%] | inhibition [11] [%] | inhibition [12] [%] | inhibition [13] [%] | inhibition [14] [%] | Compound
4 | 1.6 | 3.5 | 0 | -4 | 1 | -3 | 57 | 7 | 0 | 5 | 3 | 5 | 17 | 10 | COc1cc(C)c(C(N)=O)cc1C(=O)Nc1cccc(-c2nncn2C(C)C)n1
5 | 1.6 | 2.3 | 6 | 0 | 6 | 6 | 8 | 4 | 7 | -1 | 9 | -3 | -3 | -2 | COc1cc(C)c(S(N)(=O)=O)cc1C(=O)Nc1cccc(-c2nncn2C(C)C)n1
6 | 1.3 | 7.9 | 3 | 0 | 5 | -3 | -4 | 10 | 6 | 3 | 5 | 1 | 0 | -2 | COc1ccc(S(C)(=O)=O)cc1C(=O)Nc1cccc(-c2nncn2C(C)C)n1
